PKA-R2B activ – activators of PKA-R2B holoenzyme, primary screen, biochemical, fluorescence polarization, Cy5-IP20, human | cAMP-dependent protein kinase catalytic subunit beta (Homo sapiens) + cAMP-dependent … | PKA-R2B holoenzyme dissociation; R2B truncated from residue 108, S112A mutant; 0% DMSO only, 100% 113 µM cGMP | activation, % at 11.4 µM | 0.079% of 340,000 active;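 active means activation above a cutoff set at the mean over all compounds plus 3 SD, cut at about 18% in these data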;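 further: higher means more holoenzyme dissociation and a rise in polarization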
Target sequence (P31323 whole entry, looked up, other chains not shown, the tested form may be a part): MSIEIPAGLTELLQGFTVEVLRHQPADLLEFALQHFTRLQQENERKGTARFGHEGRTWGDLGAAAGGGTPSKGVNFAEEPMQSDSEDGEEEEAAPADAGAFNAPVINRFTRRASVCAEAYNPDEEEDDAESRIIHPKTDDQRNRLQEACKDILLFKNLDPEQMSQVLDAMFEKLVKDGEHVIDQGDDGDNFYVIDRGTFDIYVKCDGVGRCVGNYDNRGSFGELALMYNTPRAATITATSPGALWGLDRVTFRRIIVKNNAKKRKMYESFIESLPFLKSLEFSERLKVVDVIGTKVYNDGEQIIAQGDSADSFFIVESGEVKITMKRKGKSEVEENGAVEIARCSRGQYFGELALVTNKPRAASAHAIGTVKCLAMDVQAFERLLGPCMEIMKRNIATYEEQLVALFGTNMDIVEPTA
SIRT5 block – SIRT5 desuccinylase inhibitors, primary screen, biochemical, fluorescence imaging, single point, set 5; NAD-dependent protein deacylase sirtuin-5, mitochondrial (Homo sapiens), Q9NXA8; Purified SirT5, succinyl-peptide AMC, trypsin-coupled fluorescence; inhibition, % at 15 µM; 1.1% of 330,000 active; AID 652115, 2013; in the data active means inhibition above about 15%
CRFBP-R2 block – antagonists of CRF-BP/CRF-R2 complex, primary screen, cell-based, HEK293, calcium dye fluorescence, uHTS; 0.59% of 350,000 active; AID 588475, 2011; CRF-induced calcium fluorescence; inhibition, % at 11.8 µM;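 active means inhibition of the ligand-induced calcium signal above about 50% at the single tested concentration, limit read from the data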
PKA-R1A activ – activators of PKA-R1A holoenzyme, primary screen, biochemical, fluorescence polarization, Cy5-IP20, bovine R1A, mouse PKAc; 0.083% of 340,000 active; activation, % at 11.4 µM; PKA-R1A dissociation; scaled: DMSO 0%, 113 µM cGMP 100%;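 active means percent activation above the mean of all tested compounds plus 3 SD, cut at about 19% in these data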;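 further: higher means more PKAc released from R1A so a rise in polarization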
S100A4 inh HTS – inhibitors of S100A4-myosin IIA peptide binding, primary screen, biochemical, fluorescence polarization, TAMRA-MyoIIA peptide; inhibition, % at 10.7 µM; 0.14% of 360,000 active; Protein S100-A4 (Homo sapiens), P26447;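 active means mean inhibition of at least 70% across replicates, with every replicate also reaching that level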
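Test system – S100A4 monomer (human) · Compound – single-point compound testing · Schedule – 5 min incubation before reading · Probe or stimulus – TAMRA-labelled myosin IIA heavy-chain peptide probe, 5 nM · Benchmarks – neutral control DMSO, positive control TFP · Medium – Calcium-containing HEPES buffer, pH 7.2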
Each line names hits and unclear results; the compound was inactive in the other large screens; ! = not confirmed by another sample. In the library only some 1.5% were active in any assay of this set; here they are far more common.

C[C@H]1CN([C@@H](C)CO)C(=O)c2cc(NC(=O)CCC(F)(F)F)ccc2O[C@H]1CN(C)S(=O)(=O)c1cccs1	none (no result: PKA-R2B activ, CRFBP-R2 block, PKA-R1A activ)
O=C(c1ccccn1)N1CC2(C1)[C@H](c1ccccc1)[C@@H](CO)N2Cc1cccnc1	none (no result: PKA-R2B activ, CRFBP-R2 block, PKA-R1A activ)
C=CCn1c(C)cc(C(=O)CSc2nnc(Cc3ccccc3)o2)c1C	CRFBP-R2 block 56.0 (no result: SIRT5 block, S100A4 inh HTS)
CN(C(=O)CSc1nc2ccccc2o1)C1CCS(=O)(=O)C1 (stereo not drawn)	SIRT5 block 16.4
C[C@H](CO)N1C[C@H](C)[C@@H](CN(C)Cc2ccc(-c3ccccc3)cc2)Oc2ncc(C#C[C@@H](C)O)cc2C1=O	SIRT5 block 17!
N#Cc1c(-c2ccc(Cl)cc2)n(O)c2ccccc12	CRFBP-R2 block 63 (no result: SIRT5 block, S100A4 inh HTS)
COCC(=O)N(C)C[C@H]1Oc2cc(C3=CCCCC3)ccc2S(=O)(=O)N([C@@H](C)CO)C[C@@H]1C	none (no result: PKA-R2B activ, CRFBP-R2 block, PKA-R1A activ)
COCCN1CCN(C(=O)c2cc(COc3cc(C)ccc3C)on2)CC1	CRFBP-R2 block 71.1 (no result: SIRT5 block, S100A4 inh HTS)
O=C1CCCc2cc3c(ccc4ccccc43)cc21	none (no result: SIRT5 block)
COc1ccc(OC)c(NC(=O)CCN2CC(C)OC(C)C2)c1 (stereo not drawn)	none (no result: SIRT5 block, S100A4 inh HTS)
COC(=O)C1=C(C)N(Cc2ccccc2C(F)(F)F)C(=NCc2ccc3c(c2)OCO3)NC1c1ccccc1 (stereo not drawn)	SIRT5 block 16.5 (no result: PKA-R2B activ, CRFBP-R2 block, PKA-R1A activ)
C[C@H](O)C#Cc1cnc2c(c1)C(=O)N([C@H](C)CO)C[C@H](C)[C@@H](CN(C)Cc1ccccn1)O2	none (no result: PKA-R2B activ, CRFBP-R2 block, PKA-R1A activ)
COc1ccc(CN2C[C@H](O)COC[C@@H]3O[C@H](CC(=O)NCCN4CCCC4)CC[C@H]32)cc1	none (no result: PKA-R2B activ, CRFBP-R2 block, PKA-R1A activ)
COc1ccc(C(C(=O)NC2CCCC2)N(C(=O)c2ccoc2C)c2cc(C)cc(C)c2)cc1 (stereo not drawn)	CRFBP-R2 block 83
COc1cc(C(=O)Nc2ccc(C)cc2C(NCC(=O)NN)c2ccccc2)cc(OC)c1OC (stereo not drawn)	SIRT5 block 19
COC(=O)[C@]12CCCCC=C1N(Cc1ccccc1)C(=O)[C@H](CC(=O)NCCCCc1ccccc1)C2	SIRT5 block 17 (no result: PKA-R2B activ, CRFBP-R2 block, PKA-R1A activ)
Cc1ccccc1NS(=O)(=O)c1ccc(C(=O)NCC2CCCO2)cc1 (stereo not drawn)	SIRT5 block 19
NNC(=O)Cn1c(-c2ccccc2)cc2ccccc21	SIRT5 block 21.2
CC(C)CC#Cc1ccc2c(c1)O[C@H](CN(C)S(=O)(=O)c1cccc(F)c1)[C@H](C)CN([C@@H](C)CO)S2(=O)=O	SIRT5 block 17 (no result: PKA-R2B activ, CRFBP-R2 block, PKA-R1A activ)
CCCCn1c(N)c(N(Cc2ccccc2OC)C(=O)c2c(CC)noc2C)c(=O)[nH]c1=O	CRFBP-R2 block 78
O=C(Oc1ccccc1Cl)c1ccc2c(=O)n3c(nc2c1)CCC3	none
CC12CCC(=O)N1C(C(=O)Nc1nc(-c3ccc(F)cc3)cs1)CS2 (stereo not drawn)	none
C[C@@H]1CN([C@H](C)CO)C(=O)c2cc(NS(=O)(=O)c3ccc(F)cc3)ccc2O[C@@H]1CN(C)Cc1ccc(-c2ccccc2)cc1	SIRT5 block 16 (no result: PKA-R2B activ, CRFBP-R2 block, PKA-R1A activ)
Cc1ccc(OCc2cc(C(=O)N3CCN(CC(=O)NC(C)C)CC3)no2)cn1	CRFBP-R2 block 72.2
CO[C@H](CN(C)C(=O)C1CC1)[C@H](C)CN(C(=O)Nc1ccc(C(F)(F)F)cc1)[C@H](C)CO	none (no result: PKA-R2B activ, CRFBP-R2 block, PKA-R1A activ)
CN(CC(=O)N1CCCCC1)S(=O)(=O)c1cccc2nsnc12	none
CCCCNC(=O)C(COCc1ccccc1)OC(=O)c1ccccc1 (stereo not drawn)	none (no result: PKA-R2B activ, CRFBP-R2 block, PKA-R1A activ)
O=C(C1CC1)N(CCc1ccccc1)Cc1nc2ccccc2c(=O)[nH]1	none (no result: SIRT5 block, S100A4 inh HTS)
COc1ccccc1CN1[C@H](CO)[C@H]2c3ccccc3N(C(=O)c3cccnc3)C[C@H]21	S100A4 inh HTS 130 (no result: PKA-R2B activ, CRFBP-R2 block, PKA-R1A activ)
C[C@H]1CN([C@@H](C)CO)C(=O)Cc2cc(NC(=O)CCN3CCOCC3)ccc2O[C@H]1CN(C)S(=O)(=O)c1ccc(Cl)cc1	none (no result: PKA-R2B activ, CRFBP-R2 block, PKA-R1A activ)
Cc1c(Cl)cccc1NS(=O)(=O)c1ccc2c(c1)C1C=CCC1C(c1ccc(C(=O)O)cc1)N2 (stereo not drawn)	none (no result: SIRT5 block, S100A4 inh HTS)
Cc1cc(C)cc(N(C(=O)c2nsc(Cl)c2Cl)C(C(=O)NC2CCCC2)c2ccc(O)cc2)c1 (stereo not drawn)	CRFBP-R2 block 73
O=S(=O)(N[C@H]1CC[C@H](CCn2cc(C3(O)CCCC3)nn2)O[C@@H]1CO)c1ccc(F)cc1	none (no result: PKA-R2B activ, CRFBP-R2 block, PKA-R1A activ)
Cc1ccc(S(=O)(=O)Nc2ccc3c(c2)C(=O)N([C@H](C)CO)C[C@@H](C)[C@H](CN(C)C(=O)Nc2c(C)noc2C)OCCCC[C@@H](C)O3)cc1	none (no result: PKA-R2B activ, CRFBP-R2 block, PKA-R1A activ)
